Results reported in ChEMBL document CHEMBL1765042, “Utilization of nitrophenylphosphates and oxime-based ligation for the development of nanomolar affinity inhibitors of the Yersinia pestis outer protein H (YopH) phosphatase” (J Med Chem, 2011).
The source made the active and inactive calls. The rule behind the calls is not given here.

Experiments:
[1] = target: Secreted effector protein (Yersinia pestis) (UniProt O68720); assay: Inhibition of Yersinia pestis outer protein H expressed in Escherichia coli after 15 to 20 mins in absence of 0.01% TX-100
How it was run: (§1)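 YopH PTPase domain (residues 164–468) expressed in E. coli. Buffer: 25 mM HEPES pH 7.0–7.6, 50 mM NaCl, 2.5 mM EDTA, 5 mM DTT plus 1 mM fresh DTT, with BSA, no detergent. Inhibitor DMSO dilutions ran 400 to 0.032 μM. Substrate was pNPP (10 mM stock), incubated 25 °C for 15–20 min. pNPP hydrolysis was measured colorimetrically and IC50 came from a Boltzmann sigmoidal fit.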

J774 = assay: Cytotoxicity against mouse J774 cells assessed as cell viability by measuring ATP level at < 100 uM after 40 hrs; assay type: cell-based; conditions: j774, 40 h
How it was run: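 J774 mouse macrophages, 5 × 10^5 cells/well, in Eagle's MEM with 4 mM L-glutamine, 4500 mg/L glucose and 7.5% FBS, at 37 °C, 5% CO2. Compound was diluted from a 10 mM DMSO stock to final 0.1–100 μM (1% DMSO in all wells) and cells were cultured 40 h. Viability was read as cellular ATP content.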

[2] = Inhibition of Variola major virus phosphatase VH1
How it was run: (§2)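 Recombinant phosphatases: Variola major VH1, human DUSP-14, and catalytic domains of DUSP-22, PTP1B and LAR. Each was assayed by the same spectrophotometric pNPP hydrolysis method as YopH (HEPES pH 7.0–7.6, NaCl, EDTA, DTT, BSA buffer; 25 °C, 15–20 min). IC50 came from a Boltzmann sigmoidal fit.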

[3] = target: Secreted effector protein (Yersinia pestis) (UniProt O68720); assay: Inhibition of Yersinia pestis outer protein H expressed in Escherichia coli after 15 to 20 mins in presence of 0.01% TX-100
How it was run: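 YopH PTPase domain (residues 164–468, E. coli-expressed) run in a parallel independent pNPP hydrolysis assay with 0.01% Triton X-100 added. Buffer: 25 mM HEPES pH 7.0–7.6, 50 mM NaCl, 2.5 mM EDTA, DTT, BSA. Inhibitor DMSO dilutions ran 400 to 0.032 μM, incubated 25 °C for 15–20 min. IC50 came from a Boltzmann sigmoidal fit.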

[4] = target: Dual specificity protein phosphatase 22 (Homo sapiens, UniProt Q9NRW4); assay: Inhibition of human DUSP22; how it was run: as §2
[5] = target: Receptor-type tyrosine-protein phosphatase F (Homo sapiens, UniProt P10586); assay: Inhibition of human leukocyte antigen related phosphatase; how it was run: as §2
[6] = target: Tyrosine-protein phosphatase non-receptor type 1 (Homo sapiens, UniProt P18031); assay: Inhibition of human PTP1B; how it was run: as §2
[7] = target: Dual specificity protein phosphatase 14 (Homo sapiens, UniProt O95147); assay: Inhibition of human DUSP14; how it was run: as §2
Yersinia pestis = assay: Antimicrobial activity against pgm, pla deficient Yersinia pestis CO92 infected in human peripheral blood monocytes assessed as inhibition of intracellular bacterial growth at 10 uM after 16 hrs; assay type: functional, organism-based
[8] = target: Secreted effector protein (Yersinia pestis, UniProt O68720); assay: Inhibition of Yersinia pestis outer protein H expressed in Escherichia coli after 15 to 20 mins; how it was run: as §1
[9] = substrate: Cc1cccc([N+](=O)[O-])c1OP(=O)(O)O; conditions: Yersinia pestis
[10] = substrate: C/C=N/OCc1cc(OP(=O)(O)O)ccc1[N+](=O)[O-]; conditions: Yersinia pestis
[11] = substrate: NOCc1ccc(OP(=O)(O)O)c([N+](=O)[O-])c1; conditions: Yersinia pestis
[12] = substrate: O=[N+]([O-])c1cc(-c2ccccc2)ccc1OP(=O)(O)O; conditions: Yersinia pestis
[13] = substrate: O=[N+]([O-])c1ccc(OP(=O)(O)O)c(C2CCCCC2)c1; conditions: Yersinia pestis
[14] = substrate: Cc1cc([N+](=O)[O-])ccc1OP(=O)(O)O; conditions: Yersinia pestis
[15] = substrate: CC(C)(C)c1ccc(OP(=O)(O)O)c([N+](=O)[O-])c1; conditions: Yersinia pestis
[16] = substrate: NOCc1cc(OP(=O)(O)O)ccc1[N+](=O)[O-]; conditions: Yersinia pestis
[17] = substrate: O=[N+]([O-])c1ccc(OP(=O)(O)O)cc1-c1ccccc1; conditions: Yersinia pestis
[18] = substrate: CC(C)(C)c1cc(OP(=O)(O)O)ccc1[N+](=O)[O-]; conditions: Yersinia pestis
[19] = substrate: O=[N+]([O-])c1cccc(C2CCCCC2)c1OP(=O)(O)O; conditions: Yersinia pestis
[20] = substrate: O=[N+]([O-])c1ccc(OP(=O)(O)O)cc1; conditions: Yersinia pestis

Chain of Dual specificity protein phosphatase 14 (O95147 whole entry): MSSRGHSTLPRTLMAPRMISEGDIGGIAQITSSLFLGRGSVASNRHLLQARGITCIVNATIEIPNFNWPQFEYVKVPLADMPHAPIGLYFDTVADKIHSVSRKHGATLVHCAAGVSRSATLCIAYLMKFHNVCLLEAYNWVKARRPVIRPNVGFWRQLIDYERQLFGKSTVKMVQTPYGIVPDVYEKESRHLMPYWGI
Chain of Dual specificity protein phosphatase 22 (Q9NRW4 whole entry): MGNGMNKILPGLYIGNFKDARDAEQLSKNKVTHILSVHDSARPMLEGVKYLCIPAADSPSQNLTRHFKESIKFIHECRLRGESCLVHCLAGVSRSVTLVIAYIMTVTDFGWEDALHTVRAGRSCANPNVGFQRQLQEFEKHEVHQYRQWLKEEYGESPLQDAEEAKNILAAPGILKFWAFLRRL
Chain of Receptor-type tyrosine-protein phosphatase F (P10586 whole entry): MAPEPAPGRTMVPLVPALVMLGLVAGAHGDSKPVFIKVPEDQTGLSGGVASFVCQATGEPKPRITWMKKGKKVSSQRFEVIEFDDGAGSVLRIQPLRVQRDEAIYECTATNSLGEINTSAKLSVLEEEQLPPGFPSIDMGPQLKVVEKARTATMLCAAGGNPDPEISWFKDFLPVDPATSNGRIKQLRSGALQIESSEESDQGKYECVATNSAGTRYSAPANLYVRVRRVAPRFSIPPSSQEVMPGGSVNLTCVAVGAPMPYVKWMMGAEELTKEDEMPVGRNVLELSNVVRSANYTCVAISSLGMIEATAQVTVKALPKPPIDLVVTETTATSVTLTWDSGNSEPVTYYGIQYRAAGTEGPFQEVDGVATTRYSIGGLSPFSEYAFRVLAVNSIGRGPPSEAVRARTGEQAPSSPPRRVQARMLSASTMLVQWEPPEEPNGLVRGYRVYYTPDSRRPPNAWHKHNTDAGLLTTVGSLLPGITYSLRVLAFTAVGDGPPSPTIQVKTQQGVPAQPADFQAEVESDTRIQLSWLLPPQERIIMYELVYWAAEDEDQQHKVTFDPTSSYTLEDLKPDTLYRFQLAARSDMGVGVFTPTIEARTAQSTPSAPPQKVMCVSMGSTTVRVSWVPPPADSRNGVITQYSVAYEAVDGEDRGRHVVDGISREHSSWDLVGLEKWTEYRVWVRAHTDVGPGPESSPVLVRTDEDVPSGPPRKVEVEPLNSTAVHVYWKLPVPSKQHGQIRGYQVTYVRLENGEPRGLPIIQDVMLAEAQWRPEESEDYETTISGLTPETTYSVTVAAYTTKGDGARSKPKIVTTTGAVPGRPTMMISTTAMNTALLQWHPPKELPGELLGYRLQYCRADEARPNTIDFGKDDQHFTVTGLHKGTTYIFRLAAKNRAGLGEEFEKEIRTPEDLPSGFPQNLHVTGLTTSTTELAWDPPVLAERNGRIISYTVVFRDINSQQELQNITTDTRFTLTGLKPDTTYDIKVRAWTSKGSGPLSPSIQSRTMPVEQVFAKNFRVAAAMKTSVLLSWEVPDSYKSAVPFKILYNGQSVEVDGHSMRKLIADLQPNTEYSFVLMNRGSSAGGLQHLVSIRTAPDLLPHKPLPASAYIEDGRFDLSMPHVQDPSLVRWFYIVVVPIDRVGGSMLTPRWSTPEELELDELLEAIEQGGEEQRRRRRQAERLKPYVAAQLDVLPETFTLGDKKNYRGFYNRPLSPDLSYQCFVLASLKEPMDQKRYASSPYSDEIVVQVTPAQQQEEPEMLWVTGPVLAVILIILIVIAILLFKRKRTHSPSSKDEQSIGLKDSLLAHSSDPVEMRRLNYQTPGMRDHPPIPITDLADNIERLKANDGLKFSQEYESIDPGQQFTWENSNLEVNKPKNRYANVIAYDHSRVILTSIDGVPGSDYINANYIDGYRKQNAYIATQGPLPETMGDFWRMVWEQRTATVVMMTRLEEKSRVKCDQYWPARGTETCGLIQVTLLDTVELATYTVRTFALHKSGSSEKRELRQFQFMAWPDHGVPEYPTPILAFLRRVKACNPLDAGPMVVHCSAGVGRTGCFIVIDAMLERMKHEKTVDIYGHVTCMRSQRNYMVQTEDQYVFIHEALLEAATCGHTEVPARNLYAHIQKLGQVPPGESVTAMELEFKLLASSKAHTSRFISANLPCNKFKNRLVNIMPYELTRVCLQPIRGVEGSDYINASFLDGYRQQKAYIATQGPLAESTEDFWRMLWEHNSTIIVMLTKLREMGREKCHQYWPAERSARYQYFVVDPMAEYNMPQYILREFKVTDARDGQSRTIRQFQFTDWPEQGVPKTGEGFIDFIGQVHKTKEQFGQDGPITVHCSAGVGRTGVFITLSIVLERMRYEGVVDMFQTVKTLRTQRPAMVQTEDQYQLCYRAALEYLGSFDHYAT
Chain of Tyrosine-protein phosphatase non-receptor type 1 (P18031 whole entry): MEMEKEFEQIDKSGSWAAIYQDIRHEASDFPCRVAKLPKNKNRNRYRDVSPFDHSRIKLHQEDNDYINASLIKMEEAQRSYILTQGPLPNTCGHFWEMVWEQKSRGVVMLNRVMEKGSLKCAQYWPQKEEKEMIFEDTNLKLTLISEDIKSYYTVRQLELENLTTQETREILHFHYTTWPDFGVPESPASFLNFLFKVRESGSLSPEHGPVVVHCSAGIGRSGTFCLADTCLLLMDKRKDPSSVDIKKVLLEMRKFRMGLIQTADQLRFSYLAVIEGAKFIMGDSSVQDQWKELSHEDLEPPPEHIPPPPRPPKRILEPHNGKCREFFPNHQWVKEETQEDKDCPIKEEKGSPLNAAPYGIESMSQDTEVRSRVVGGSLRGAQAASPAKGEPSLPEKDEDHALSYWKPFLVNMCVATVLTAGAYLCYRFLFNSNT

O=C(O)c1ccc(/C=N/OCc2ccc(-c3cccc(C(F)(F)P(=O)(O)O)c3)cc2)o1
inhibition [1]: Active
Activity (J774): Non-toxic
IC50 [2]: > 400000 nM
inhibition [3]: Active
IC50 [4]: > 400000 nM
IC50 [5]: > 400000 nM
IC50 [6]: 2230 nM
IC50 [7]: > 400000 nM
inhibition (Yersinia pestis): Active
IC50 [8]: 190 nM

O=P(O)(O)C(F)(F)c1cccc(-c2ccc(CO/N=C/c3ccc(CO)o3)cc2)c1
IC50 [8]: 730 nM

O=P(O)(O)C(F)(F)c1cccc(-c2ccc(CO/N=C/c3ccco3)cc2)c1
IC50 [8]: 1200 nM

Cc1ccc(/C=N/OCc2ccc(-c3cccc(C(F)(F)P(=O)(O)O)c3)cc2)o1
IC50 [8]: 910 nM

GENTAMICIN
inhibition (Yersinia pestis): Active

O=P(O)(O)C(F)(F)c1cccc(-c2ccc(CO/N=C/c3ccoc3)cc2)c1
IC50 [8]: 3690 nM

B1: Secreted effector protein (Yersinia pestis), O68720 (protein)
chain: MNLSLSDLHRQVSRLVQQESGDCTGKLRGNVAANKETTFQGLTIASGARESEKVFAQTVLSHVANVVLTQEDTAKLLQSTVKHNLNNYDLRSVGNGNSVLVSLRSDQMTLQDAKVLLEAALRQESGARGHVSSHSHSALHAPGTPVREGLRSHLDPRTPPLPPRERPHTSGHHGAGEARATAPSTVSPYGPEARAELSSRLTTLRNTLAPATNDPRYLQACGGEKLNRFRDIQCCRQTAVRADLNANYIQVGNTRTIACQYPLQSQLESHFRMLAENRTPVLAVLASSSEIANQRFGMPDYFRQSGTYGSITVESKMTQQVGLGDGIMADMYTLTIREAGQKTISVPVVHVGNWPDQTAVSSEVTKALASLVDQTAETKRNMYESKGSSAVGDDSKLRPVIHCRAGVGRTAQLIGAMCMNDSRNSQLSVEDMVSQMRVQRNGIMVQKDEQLDVLIKLAEGQGRPLLNS
Km [9]: Not Active
Km [10]: 170 µM
Km [11]: 1130 µM
Km [12]: 150 µM
Km [13]: 260 µM
Km [14]: 650 µM
Km [15]: 470 µM
Km [16]: 410 µM
Km [17]: 80 µM
Km [18]: 1140 µM
Km [19]: Not Active
Km [20]: 600 µM
